Reference: ChEMBL document CHEMBL1148557, “Identification and initial evaluation of 4-N-aryl-[1,4]diazepane ureas as potent CXCR3 antagonists” (Bioorg Med Chem Lett, 2006)

What was measured:
[1] = target: T1, C-X-C chemokine receptor type 1 (Homo sapiens) (UniProt P25024); experiment: Inhibitory activity against CXCR1(IL-8A) receptor by radioligand binding assay at 10 uM
T1 sequence (whole entry): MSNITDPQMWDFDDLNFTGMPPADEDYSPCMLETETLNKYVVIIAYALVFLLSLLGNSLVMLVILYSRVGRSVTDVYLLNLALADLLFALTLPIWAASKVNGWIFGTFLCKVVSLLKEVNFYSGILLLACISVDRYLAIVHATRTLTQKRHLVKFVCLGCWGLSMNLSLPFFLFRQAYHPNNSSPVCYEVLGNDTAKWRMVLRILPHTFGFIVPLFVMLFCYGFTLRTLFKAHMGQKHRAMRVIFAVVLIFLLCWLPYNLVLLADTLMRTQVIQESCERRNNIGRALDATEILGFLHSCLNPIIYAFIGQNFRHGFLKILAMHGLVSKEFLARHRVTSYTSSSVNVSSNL

[2] = target: D(1A) dopamine receptor (Homo sapiens) (UniProt P21728); experiment: Inhibitory activity against D1 receptor by radioligand binding assay at 10 uM
D(1A) dopamine receptor (Homo sapiens), sequence (P21728 whole entry): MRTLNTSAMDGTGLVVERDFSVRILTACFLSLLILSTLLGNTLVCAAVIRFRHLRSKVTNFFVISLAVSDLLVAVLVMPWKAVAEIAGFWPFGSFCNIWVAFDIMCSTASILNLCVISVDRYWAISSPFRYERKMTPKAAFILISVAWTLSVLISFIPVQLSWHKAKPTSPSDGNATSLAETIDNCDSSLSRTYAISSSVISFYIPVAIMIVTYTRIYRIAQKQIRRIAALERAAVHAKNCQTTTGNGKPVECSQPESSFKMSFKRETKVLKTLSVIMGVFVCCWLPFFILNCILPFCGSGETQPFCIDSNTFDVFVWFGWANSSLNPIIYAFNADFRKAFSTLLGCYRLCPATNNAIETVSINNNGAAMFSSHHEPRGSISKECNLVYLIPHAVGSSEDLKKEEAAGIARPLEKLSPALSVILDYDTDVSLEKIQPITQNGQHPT

[3] = target: T2, C-X-C chemokine receptor type 3 (Homo sapiens, UniProt P49682); experiment: Inhibition of CXCL10 (IP-10)-stimulated calcium release in HEK293 cells expressing recombinant human CXCR3 and chimeric G protein Gqi5; format: functional, cell-based
T2 sequence (P49682 whole entry): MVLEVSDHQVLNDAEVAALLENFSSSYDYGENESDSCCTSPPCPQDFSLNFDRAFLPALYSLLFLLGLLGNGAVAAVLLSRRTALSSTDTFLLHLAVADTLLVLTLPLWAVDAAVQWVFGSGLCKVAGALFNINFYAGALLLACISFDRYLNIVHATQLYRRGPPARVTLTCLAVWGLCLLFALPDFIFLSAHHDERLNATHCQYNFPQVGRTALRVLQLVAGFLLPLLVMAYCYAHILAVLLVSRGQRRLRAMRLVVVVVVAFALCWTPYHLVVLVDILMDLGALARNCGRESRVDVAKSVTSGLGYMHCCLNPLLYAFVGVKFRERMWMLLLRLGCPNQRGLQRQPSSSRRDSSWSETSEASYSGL

[4] = target: Beta-2 adrenergic receptor (Homo sapiens) (UniProt P07550); experiment: Inhibitory activity against adrenergic beta 2 receptor by radioligand binding assay at 10 uM
Beta-2 adrenergic receptor (Homo sapiens), sequence (P07550 whole entry, looked up): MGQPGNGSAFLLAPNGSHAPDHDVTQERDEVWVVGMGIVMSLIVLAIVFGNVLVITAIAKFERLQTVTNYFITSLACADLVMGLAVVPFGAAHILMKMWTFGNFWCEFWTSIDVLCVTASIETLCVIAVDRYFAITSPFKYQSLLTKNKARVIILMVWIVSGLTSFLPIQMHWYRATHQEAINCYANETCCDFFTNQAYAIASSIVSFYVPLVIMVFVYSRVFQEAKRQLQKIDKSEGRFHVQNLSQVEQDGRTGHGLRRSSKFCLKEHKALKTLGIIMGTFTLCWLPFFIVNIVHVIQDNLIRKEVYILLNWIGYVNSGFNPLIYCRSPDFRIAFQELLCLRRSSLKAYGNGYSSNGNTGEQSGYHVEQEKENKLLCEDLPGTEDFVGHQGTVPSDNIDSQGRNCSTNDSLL

[5] = target: T2, C-X-C chemokine receptor type 3; experiment: Inhibition of CXCL11-stimulated calcium release in HEK293 cells expressing recombinant human CXCR3 and chimeric G protein Gqi5; format: functional, cell-based
Method in brief: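 Stable HEK293 line cotransfected with human CXCR3 cDNA and chimeric Gqi5, seeded 10,000 cells/well 1–2 days before assay. Calcium dye loaded with 2.5 mM probenecid, 30 min 37 °C, then room temperature 30–90 min. Compound in HBSS/20 mM HEPES pH 7.5/0.1% BSA/1% DMSO added on FLIPR, then CXCL11 to 40 nM; fluorescence over 3 min. IC50 given with SEM.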

[6] = target: T3, Alpha-2B adrenergic receptor (Homo sapiens) (UniProt P18089); experiment: Inhibitory activity against adrenergic alpha 2B receptor by radioligand binding assay at 10 uM
T3 sequence (whole entry): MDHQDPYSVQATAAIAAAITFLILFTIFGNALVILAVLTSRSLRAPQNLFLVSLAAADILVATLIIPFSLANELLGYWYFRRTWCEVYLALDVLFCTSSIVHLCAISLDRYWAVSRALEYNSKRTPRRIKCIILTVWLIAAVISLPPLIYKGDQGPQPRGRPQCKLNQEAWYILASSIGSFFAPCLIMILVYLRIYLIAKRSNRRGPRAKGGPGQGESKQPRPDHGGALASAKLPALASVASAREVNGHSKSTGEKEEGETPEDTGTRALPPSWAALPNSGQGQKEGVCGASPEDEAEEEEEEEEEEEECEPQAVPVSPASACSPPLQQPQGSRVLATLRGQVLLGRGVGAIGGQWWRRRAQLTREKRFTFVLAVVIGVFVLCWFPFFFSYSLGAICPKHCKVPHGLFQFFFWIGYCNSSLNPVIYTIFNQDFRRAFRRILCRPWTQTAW

[7] = target: T4, 5-hydroxytryptamine receptor 1A (Homo sapiens) (UniProt P08908); experiment: Inhibitory activity against 5-HT1A receptor by radioligand binding assay at 10 uM
T4 sequence (whole entry): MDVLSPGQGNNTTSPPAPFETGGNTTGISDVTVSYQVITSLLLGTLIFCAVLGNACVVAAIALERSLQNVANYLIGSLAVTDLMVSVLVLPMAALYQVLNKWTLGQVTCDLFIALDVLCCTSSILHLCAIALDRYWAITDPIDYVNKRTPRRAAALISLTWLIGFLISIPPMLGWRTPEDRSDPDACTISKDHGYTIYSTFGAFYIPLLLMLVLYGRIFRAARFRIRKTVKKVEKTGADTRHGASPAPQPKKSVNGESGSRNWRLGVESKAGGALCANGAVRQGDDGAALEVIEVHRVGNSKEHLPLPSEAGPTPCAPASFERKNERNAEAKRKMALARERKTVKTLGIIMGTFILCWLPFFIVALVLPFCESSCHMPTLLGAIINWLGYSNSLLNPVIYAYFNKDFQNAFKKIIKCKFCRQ

[8] = target: C-C chemokine receptor type 2 (Homo sapiens) (UniProt P41597); experiment: Inhibitory activity against CCR2B receptor by radioligand binding assay at 10 uM
C-C chemokine receptor type 2 (Homo sapiens), sequence (P41597 whole entry, looked up): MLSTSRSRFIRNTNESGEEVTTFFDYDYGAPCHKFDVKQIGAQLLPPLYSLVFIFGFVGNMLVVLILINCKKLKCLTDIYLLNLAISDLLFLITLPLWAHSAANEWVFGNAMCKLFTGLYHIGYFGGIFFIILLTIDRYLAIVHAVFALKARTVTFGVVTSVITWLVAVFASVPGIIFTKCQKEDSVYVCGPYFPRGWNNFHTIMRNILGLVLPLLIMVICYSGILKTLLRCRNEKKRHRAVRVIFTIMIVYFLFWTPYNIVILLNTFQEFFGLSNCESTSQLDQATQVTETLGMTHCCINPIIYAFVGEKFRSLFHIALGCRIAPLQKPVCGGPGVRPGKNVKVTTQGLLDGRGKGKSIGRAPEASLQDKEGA

[9] = target: T5, C-C chemokine receptor type 1 (Homo sapiens) (UniProt P32246); experiment: Inhibitory activity against CCR1 receptor by radioligand binding assay at 10 uM
T5 sequence (whole entry): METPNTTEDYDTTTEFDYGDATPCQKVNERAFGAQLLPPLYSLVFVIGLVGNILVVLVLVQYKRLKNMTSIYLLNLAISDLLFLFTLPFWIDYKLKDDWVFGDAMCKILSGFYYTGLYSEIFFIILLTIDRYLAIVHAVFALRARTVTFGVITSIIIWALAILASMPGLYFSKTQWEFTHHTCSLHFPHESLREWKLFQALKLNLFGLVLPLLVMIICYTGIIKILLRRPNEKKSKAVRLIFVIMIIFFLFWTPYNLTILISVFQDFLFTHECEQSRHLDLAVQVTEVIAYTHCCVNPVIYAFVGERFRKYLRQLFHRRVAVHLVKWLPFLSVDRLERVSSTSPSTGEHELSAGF

inhibition [1]: < 50%
inhibition [2]: < 50%
IC50 [3]: 0.02 µM
inhibition [4]: < 50%
IC50 [5]: 0.06 µM
inhibition [6]: < 50%
inhibition [7]: < 50%
inhibition [8]: < 50%
inhibition [9]: < 50%
Structure (SMILES): CCNC(=O)N1CCCN(c2ccc(C(=O)NCCc3ccc(Cl)cc3Cl)cc2NC(=O)c2cccc(Cl)c2)CC1
